Assay results reported in ChEMBL document CHEMBL1133103, “Design, synthesis, and structure-activity relationships of novel non-imidazole histamine H(3) receptor antagonists” (J Med Chem, 2000).

Columns and labels:
[1] = molecular target: T1, Histamine H3 receptor (Cavia porcellus, UniProt Q9JI35); assay: In vitro binding affinity for histamine H3 receptor was determined in guinea-pig cerebral cortex using [3H](R)-alpha-methylhistamine; assay type: tissue-based
[2] = molecular target: Histamine H3 receptor (Cavia porcellus) (UniProt Q9JI35); assay: Tested in vitro against histamine H3 receptor mediated inhibition of cholinergic neurogenic contractions in isolated guinea pig ileum; assay type: functional, tissue-based
Method in brief: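 Electrically stimulated guinea-pig ileum, where H3 receptors mediate inhibition of cholinergic neurogenic contractions. Agonist was (R)-α-methylhistamine. pKB ± SEM was estimated from single shifts of the agonist concentration-effect curve in at least four separate tissues, for compounds acting as surmountable antagonists. Compounds were given as dihydrochloride salts.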

[3] = molecular target: T1, Histamine H3 receptor; assay: In vitro binding affinity towards histamine H3 receptor was determined in guinea-pig cerebral cortex using [3H](R)-alpha-methylhistamine

T1 sequence (Q9JI35 whole entry): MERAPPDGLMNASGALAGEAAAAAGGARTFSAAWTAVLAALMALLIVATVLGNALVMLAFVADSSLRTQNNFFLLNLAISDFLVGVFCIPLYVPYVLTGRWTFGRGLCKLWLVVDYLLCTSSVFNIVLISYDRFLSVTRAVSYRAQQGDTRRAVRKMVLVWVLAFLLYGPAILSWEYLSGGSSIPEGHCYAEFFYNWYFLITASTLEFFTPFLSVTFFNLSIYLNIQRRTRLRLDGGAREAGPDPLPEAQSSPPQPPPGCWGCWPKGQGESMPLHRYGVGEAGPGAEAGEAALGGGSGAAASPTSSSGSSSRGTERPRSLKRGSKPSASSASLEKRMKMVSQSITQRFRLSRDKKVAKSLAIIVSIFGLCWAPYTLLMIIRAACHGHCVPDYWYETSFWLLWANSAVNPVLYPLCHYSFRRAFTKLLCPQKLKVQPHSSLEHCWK
Histamine H3 receptor (Cavia porcellus), sequence (Q9JI35 whole entry): as above

SMILES: N=C(NCCCN1CCCC1)Nc1ccc(Cl)cc1
- Ki [1]: 53.7 nM
- pKB [2]: 6.03

SMILES: COc1ccc(C/N=C(\N)NCCCN2CCCC2)cc1
- Ki [1]: 83.2 nM
- pKB [2]: 6.08

SMILES: N=C(NCCCCCN1CCCCCC1)NCC12CC3CC(CC(C3)C1)C2
- Ki [1]: 7.94 nM
- pKB [2]: 7.84

SMILES: O=S(=O)(NCCCN1CCCC1)c1ccc2ccccc2c1
- Ki [1]: 324 nM
- pKB [2]: 5.96

SMILES: N=C(NCCCN1CCCC1)NCc1ccc(Br)cc1
- Ki [1]: 4.68 nM
- pKB [2]: 6.45

SMILES: N=C(N)N(CCCCCN1CCCC1)Cc1ccc(Cl)cc1
- Ki [1]: 1.07 nM
- pKB [2]: 7.91

SMILES: N=C(NCCCCCN1CCCC1)NCCc1ccc(Cl)cc1
- Ki [1]: 7.59 nM
- pKB [2]: 7.06

SMILES: N=C(N)N(CCCCN1CCCC1)Cc1ccc(Cl)cc1
- Ki [1]: 7.94 nM
- pKB [2]: 7.34

SMILES: N=C(NCCCN1CCCC1)NCc1ccc(C(F)(F)F)cc1
- Ki [1]: 100 nM
- pKB [2]: 6.1

SMILES: N=C(N)N(CCCCCCN1CCCC1)Cc1ccc(Cl)cc1
- Ki [1]: 4.17 nM
- pKB [2]: 8.39

SMILES: S=C(NCCCN1CCCC1)NCc1ccc(Cl)cc1
- Ki [1]: 407 nM
- pKB [2]: 5.66

SMILES: O=S(=O)(NCCCN1CCCC1)NCc1ccc(Cl)cc1
- Ki [1]: 229 nM
- pKB [2]: 6.21

SMILES: O=S(=O)(Cc1ccc(Cl)cc1)NCCCN1CCCC1
- Ki [1]: 537 nM
- pKB [2]: 6.24

SMILES: N=C(NCCCCCN1CCCC1)NCC1CCCCCC1
- Ki [1]: 3.55 nM
- pKB [2]: 7.67

SMILES: N=C(NCCCN1CCCC1)NCc1ccccc1Br
- Ki [1]: 42.7 nM
- pKB [2]: 6.27

SMILES: N=C(NCCCCCN1CCCC1)NCC1CCCCC1
- Ki [1]: 1.41 nM
- pKB [2]: 7.52

SMILES: O=[N+]([O-])c1ccc(OCCCCCN2CCCC2)cc1
- Ki [3]: 39 nM

SMILES: N=C(NCCCN1CCCC1)NCc1ccc(Cl)cc1
- Ki [1]: 56.2 nM
- pKB [2]: 6.42

SMILES: N=C(NCCCN1CCCC1)NCc1ccc(I)cc1
- Ki [1]: 53.7 nM
- pKB [2]: 6.43

SMILES: N=C(NCCCCCN1CCCC1)NCc1ccc(Cl)cc1
- Ki [1]: 5.37 nM
- pKB [2]: 7.3

SMILES: N=C(NCCCN1CCCC1)NCCc1ccc(Cl)cc1
- Ki [1]: 0.933 nM
- pKB [2]: 6.68

SMILES: N=C(NCCCCCN1CCCCCCC1)NCC12CC3CC(CC(C3)C1)C2
- Ki [1]: 30.2 nM
- pKB [2]: 7.37

SMILES: N=C(NCCCCN1CCCC1)NCCc1ccc(Cl)cc1
- Ki [1]: 6.76 nM
- pKB [2]: 6.24

SMILES: N=C(N)N(CCCCCCCN1CCCC1)Cc1ccc(Cl)cc1
- Ki [1]: 2 nM
- pKB [2]: 8.38

SMILES: N=C(NCCCCN1CCCC1)NCc1ccc(Cl)cc1
- Ki [1]: 5.13 nM
- pKB [2]: 7.32

SMILES: N=C(NCCCN1CCCC1)NCc1cccc(Br)c1
- Ki [1]: 25.7 nM
- pKB [2]: 6.46

SMILES: N=C(NCCCCCN1CCCCC1)NCC12CC3CC(CC(C3)C1)C2
- Ki [1]: 10.7 nM
- pKB [2]: 8.14

SMILES: N=C(NCCCCCN1CCCC1)NCC12CC3CC(CC(C3)C1)C2
- Ki [1]: 3.55 nM
- pKB [2]: 7.9

SMILES: CN(C)CCCSC(=N)N
- Ki [1]: 47.9 nM
- pKB [2]: 5.93

SMILES: N=C(N)N(CCCCCCCCN1CCCC1)Cc1ccc(Cl)cc1
- Ki [1]: 4.68 nM
- pKB [2]: 8.09

SMILES: CN(C)CCCNS(=O)(=O)c1ccc2ccccc2c1
- Ki [1]: 1000 nM
- pKB [2]: 5.52

SMILES: N=C(NCCCN1CCCC1)NCc1ccccc1
- Ki [1]: 20 nM
- pKB [2]: 6.2

SMILES: O=[N+]([O-])c1ccc(OCCCN2CCC(Nc3nc4ccccc4s3)CC2)cc1
- Ki [1]: 6.31 nM
